Measured values reported in ChEMBL document CHEMBL1671826, “Effect of Inhibiting Histone Deacetylase with Short-Chain Carboxylic Acids and Their Hydroxamic Acid Analogs on Vertebrate Development and Neuronal Chromatin” (ACS Med Chem Lett, 2011).
Calls of active or inactive are those of the source. No cut-off for these calls is given here.

What was measured:
Histone deacetylase 8 = target: T1, Histone deacetylase 8 (Homo sapiens, UniProt Q9BY41); assay: Inhibition of human recombinant HDAC8
T1 sequence (Q9BY41 whole entry): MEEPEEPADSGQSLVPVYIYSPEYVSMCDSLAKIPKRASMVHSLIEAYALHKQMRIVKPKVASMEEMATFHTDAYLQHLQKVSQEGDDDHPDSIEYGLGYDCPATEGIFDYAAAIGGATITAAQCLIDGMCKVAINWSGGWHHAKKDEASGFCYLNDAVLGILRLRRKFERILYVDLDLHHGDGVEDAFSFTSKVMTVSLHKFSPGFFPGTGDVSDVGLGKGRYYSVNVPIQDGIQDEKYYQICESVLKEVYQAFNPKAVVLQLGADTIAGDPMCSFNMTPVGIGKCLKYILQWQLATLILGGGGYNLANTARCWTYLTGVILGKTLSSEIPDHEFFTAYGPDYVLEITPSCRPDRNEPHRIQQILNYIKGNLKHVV
Summary of the method: (§1)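 Recombinant HDAC isoforms incubated with acetyl-lysine tripeptide–AMC substrate (mimics histone H4 K12), or trifluoroacetyl-lysine-AMC for class IIa enzymes, each substrate at its Km; trypsin cleavage of deacetylated product releases fluorescent AMC. IC50 from two experiments in duplicate, mean ± SD.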

Histone deacetylase 4 = Histone deacetylase 4 (Homo sapiens, UniProt P56524); assay: Inhibition of human recombinant HDAC4; summary of the method: as §1
Histone deacetylase 5 = Histone deacetylase 5 (Homo sapiens, UniProt Q9UQL6); assay: Inhibition of human recombinant HDAC5; summary of the method: as §1
Histone deacetylase 7 = target: T2, Histone deacetylase 7 (Homo sapiens, UniProt Q8WUI4); assay: Inhibition of human recombinant HDAC7
T2 sequence (Q8WUI4 whole entry): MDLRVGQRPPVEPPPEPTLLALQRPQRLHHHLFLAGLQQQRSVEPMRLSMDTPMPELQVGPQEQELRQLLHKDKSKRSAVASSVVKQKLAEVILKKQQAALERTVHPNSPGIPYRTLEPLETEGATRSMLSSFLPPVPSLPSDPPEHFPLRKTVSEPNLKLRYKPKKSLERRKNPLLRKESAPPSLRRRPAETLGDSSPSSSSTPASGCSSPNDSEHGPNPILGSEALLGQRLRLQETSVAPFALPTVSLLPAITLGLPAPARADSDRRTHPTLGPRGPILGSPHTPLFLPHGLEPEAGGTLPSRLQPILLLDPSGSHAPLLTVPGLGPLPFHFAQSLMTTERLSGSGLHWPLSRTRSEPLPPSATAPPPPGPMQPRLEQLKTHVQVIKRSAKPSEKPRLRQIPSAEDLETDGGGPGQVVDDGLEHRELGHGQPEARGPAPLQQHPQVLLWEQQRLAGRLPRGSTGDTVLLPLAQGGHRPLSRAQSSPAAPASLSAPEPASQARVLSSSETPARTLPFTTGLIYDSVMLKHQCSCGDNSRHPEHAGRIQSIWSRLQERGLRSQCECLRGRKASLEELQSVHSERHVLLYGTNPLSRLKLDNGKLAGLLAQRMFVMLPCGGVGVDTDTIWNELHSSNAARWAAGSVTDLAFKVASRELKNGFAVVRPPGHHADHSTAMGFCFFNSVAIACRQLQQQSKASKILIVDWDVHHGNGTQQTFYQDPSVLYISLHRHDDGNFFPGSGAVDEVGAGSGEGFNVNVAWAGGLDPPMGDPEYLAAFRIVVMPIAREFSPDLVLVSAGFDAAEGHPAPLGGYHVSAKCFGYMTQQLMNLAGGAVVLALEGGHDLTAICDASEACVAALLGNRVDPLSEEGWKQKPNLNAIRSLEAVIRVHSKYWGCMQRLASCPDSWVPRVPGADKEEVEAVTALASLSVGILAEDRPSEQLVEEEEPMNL

Histone deacetylase 9 = Histone deacetylase 9 (Homo sapiens, UniProt Q9UKV0); assay: Inhibition of human recombinant HDAC9; summary of the method: as §1
[1] = target: T3, Protein deacetylase HDAC6 (Homo sapiens) (UniProt Q9UBN7); assay: Inhibition of HDAC6 in human HeLa cells assessed as acetylation of tubulin after 24 hrs by immunofluorescence assay; type: cell-based
T3 sequence (whole entry): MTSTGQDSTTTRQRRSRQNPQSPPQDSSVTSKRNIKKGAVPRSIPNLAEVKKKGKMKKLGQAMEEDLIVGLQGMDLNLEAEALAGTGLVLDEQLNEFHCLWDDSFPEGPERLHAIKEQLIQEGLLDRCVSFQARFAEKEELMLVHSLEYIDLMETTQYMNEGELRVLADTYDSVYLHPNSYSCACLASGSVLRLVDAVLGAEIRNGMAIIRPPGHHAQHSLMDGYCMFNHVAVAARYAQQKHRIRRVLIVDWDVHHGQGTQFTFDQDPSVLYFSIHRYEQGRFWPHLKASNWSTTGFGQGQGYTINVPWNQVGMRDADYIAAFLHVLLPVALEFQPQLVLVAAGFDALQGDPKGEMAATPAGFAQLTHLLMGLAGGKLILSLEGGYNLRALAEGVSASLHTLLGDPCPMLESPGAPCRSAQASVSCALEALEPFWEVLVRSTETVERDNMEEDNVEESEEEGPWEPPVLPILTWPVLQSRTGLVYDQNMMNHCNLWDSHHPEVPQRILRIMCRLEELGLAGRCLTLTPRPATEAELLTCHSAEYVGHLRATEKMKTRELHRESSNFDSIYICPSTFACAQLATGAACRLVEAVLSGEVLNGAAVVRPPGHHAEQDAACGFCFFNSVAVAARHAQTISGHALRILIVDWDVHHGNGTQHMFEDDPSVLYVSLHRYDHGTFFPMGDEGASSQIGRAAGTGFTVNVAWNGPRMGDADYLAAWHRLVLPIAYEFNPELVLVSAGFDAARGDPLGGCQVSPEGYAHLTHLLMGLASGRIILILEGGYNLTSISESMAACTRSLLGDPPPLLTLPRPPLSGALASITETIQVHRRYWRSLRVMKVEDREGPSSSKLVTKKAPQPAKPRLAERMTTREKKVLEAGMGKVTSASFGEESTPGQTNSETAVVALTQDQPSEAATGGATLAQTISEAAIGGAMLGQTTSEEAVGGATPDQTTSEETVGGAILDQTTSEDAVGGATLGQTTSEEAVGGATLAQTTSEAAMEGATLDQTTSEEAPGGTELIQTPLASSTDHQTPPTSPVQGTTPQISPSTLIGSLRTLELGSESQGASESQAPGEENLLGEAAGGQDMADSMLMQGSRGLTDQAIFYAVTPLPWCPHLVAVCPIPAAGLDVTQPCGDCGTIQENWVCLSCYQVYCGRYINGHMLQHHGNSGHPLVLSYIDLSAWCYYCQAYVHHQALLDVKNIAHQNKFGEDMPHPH
Summary of the method: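 HeLa cells treated 24 h at the indicated doses; tubulin acetylation quantified by immunofluorescence.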

[2] = target: T4, Protein deacetylase HDAC6 (Mus musculus) (UniProt Q9Z2V5); assay: Inhibition of HDAC6 in mouse primary forebrain neurons assessed as acetylation of tubulin at 92.5 uM after 24 hrs by immunofluorescence assay
T4 sequence (whole entry): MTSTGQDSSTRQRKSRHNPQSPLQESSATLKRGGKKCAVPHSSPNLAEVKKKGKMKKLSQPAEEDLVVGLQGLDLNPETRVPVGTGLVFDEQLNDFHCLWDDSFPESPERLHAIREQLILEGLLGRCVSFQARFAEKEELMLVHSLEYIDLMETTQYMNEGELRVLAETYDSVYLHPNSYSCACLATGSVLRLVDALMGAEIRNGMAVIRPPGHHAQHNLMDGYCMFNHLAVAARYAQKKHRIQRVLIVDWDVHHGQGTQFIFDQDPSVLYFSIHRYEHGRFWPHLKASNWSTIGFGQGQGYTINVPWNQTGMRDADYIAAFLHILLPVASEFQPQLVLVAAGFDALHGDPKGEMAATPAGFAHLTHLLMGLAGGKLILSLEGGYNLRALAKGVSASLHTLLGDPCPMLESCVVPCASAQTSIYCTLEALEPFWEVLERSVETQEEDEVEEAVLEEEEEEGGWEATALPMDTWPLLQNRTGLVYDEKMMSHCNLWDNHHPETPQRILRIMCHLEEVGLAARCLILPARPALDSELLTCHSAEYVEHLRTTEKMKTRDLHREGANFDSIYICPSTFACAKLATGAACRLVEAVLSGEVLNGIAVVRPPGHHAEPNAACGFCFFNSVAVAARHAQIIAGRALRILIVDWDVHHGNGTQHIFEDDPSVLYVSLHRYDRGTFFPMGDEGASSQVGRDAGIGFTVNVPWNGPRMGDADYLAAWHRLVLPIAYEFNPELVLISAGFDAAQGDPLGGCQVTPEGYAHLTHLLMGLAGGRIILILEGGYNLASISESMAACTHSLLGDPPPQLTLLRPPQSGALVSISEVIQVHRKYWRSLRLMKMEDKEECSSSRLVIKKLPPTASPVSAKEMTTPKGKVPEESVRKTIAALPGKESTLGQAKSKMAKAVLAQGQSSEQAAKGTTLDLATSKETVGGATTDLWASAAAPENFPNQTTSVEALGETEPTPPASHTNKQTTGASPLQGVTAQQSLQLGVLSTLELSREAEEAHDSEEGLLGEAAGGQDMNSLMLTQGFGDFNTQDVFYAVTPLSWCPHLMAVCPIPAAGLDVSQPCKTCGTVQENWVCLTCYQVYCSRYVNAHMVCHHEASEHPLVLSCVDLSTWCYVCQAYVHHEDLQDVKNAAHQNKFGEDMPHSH
Summary of the method: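 Primary mouse forebrain cultures treated 24 h at a single concentration; tubulin acetylation measured by immunofluorescence.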

Mus musculus = species: Mus musculus; assay: Inhibition of HDAC in mouse primary forebrain neurons assessed as acetylation of histone H3 lysine 9 at 92.5 uM after 24 hrs by immunofluorescence assay
Histone deacetylase 1 = Histone deacetylase 1 (Homo sapiens, UniProt Q13547); assay: Inhibition of human recombinant HDAC1; summary of the method: as §1
Histone deacetylase 2 = Histone deacetylase 2 (Homo sapiens, UniProt Q92769); assay: Inhibition of human recombinant HDAC2; summary of the method: as §1
Histone deacetylase 3 = Histone deacetylase 3 (Homo sapiens, UniProt O15379); assay: Inhibition of human recombinant HDAC3; summary of the method: as §1
[3] = target: T5, Protein deacetylase HDAC6 (Homo sapiens, UniProt Q9UBN7); assay: Inhibition of human recombinant HDAC6; summary of the method: as §1
T5 sequence (Q9UBN7 whole entry): T3 sequence (whole entry)

Xenopus laevis [4] = species: Xenopus laevis; assay: Induction of developmental deffects in frog embryos assessed as loss of anterior structures at 2 mM after 18 hrs; type: organism-based; settings: in vivo, 2000 µM
Summary of the method: (§2)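 Xenopus laevis embryos exposed in the whole-organism development assay at 2 mM and scored morphologically for loss of anterior structures, shortened anterior–posterior axis, and heart looping and pigment defects; compared with untreated embryos.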

Xenopus laevis [5] = species: Xenopus laevis; assay: Induction of developmental deffects in frog embryos assessed as shortening of anterior-posterior axis at 2 mM after 18 hrs; type: organism-based; settings: in vivo, 2000 µM; summary of the method: as §2
Xenopus laevis [6] = species: Xenopus laevis; assay: Induction of developmental deffects in frog embryos assessed as heart looping and pigment deffects at 2 mM after 18 hrs; type: organism-based; settings: in vivo, 2000 µM; summary of the method: as §2
Xenopus laevis [7] = species: Xenopus laevis; assay: Induction of tubulin acetylation in frog embryos at 2 mM after 18 hrs Western blotting
Summary of the method: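 Frog embryos treated from stage 18 (end of neurulation) through tailbud stages (32) for 18 h at the indicated concentrations; acetylated tubulin detected by Western blot.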

Xenopus laevis [8] = species: Xenopus laevis; assay: Induction of histone H3 acetylation in frog embryos at 2 mM after 2 hrs Western blotting
Summary of the method: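 Frog embryos treated from completion of neurulation (stage 18) into tailbud stages for 2 h at the indicated concentrations; histone acetylation read by Western blot.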

Sequence of Histone deacetylase 9 (Q9UKV0 whole entry): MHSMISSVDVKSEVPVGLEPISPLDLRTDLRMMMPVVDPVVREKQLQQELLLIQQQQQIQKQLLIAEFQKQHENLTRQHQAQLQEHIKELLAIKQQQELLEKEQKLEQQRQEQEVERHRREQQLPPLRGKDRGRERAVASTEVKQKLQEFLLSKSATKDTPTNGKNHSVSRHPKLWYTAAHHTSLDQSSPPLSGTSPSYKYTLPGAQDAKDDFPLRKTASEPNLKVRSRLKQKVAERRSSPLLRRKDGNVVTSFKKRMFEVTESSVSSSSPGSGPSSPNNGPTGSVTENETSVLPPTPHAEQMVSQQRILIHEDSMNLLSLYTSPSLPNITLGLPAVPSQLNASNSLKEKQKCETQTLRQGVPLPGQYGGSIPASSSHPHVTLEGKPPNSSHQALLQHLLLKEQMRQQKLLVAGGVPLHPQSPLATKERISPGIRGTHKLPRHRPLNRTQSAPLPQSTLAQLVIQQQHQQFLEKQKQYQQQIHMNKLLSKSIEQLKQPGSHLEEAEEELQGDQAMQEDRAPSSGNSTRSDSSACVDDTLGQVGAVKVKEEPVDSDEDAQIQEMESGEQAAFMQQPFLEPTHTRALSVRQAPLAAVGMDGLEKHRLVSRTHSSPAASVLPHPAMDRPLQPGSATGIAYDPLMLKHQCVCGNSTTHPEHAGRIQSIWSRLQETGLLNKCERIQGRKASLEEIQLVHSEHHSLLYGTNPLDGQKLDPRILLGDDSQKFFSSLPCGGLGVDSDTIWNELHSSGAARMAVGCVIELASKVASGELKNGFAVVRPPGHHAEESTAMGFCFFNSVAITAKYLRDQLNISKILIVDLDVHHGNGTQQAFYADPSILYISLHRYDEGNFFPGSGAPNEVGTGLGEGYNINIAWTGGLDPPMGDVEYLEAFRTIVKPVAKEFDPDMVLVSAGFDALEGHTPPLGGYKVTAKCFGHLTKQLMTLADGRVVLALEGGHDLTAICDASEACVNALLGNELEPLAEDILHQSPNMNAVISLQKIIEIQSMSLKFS
Sequence of Histone deacetylase 5 (Q9UQL6 whole entry): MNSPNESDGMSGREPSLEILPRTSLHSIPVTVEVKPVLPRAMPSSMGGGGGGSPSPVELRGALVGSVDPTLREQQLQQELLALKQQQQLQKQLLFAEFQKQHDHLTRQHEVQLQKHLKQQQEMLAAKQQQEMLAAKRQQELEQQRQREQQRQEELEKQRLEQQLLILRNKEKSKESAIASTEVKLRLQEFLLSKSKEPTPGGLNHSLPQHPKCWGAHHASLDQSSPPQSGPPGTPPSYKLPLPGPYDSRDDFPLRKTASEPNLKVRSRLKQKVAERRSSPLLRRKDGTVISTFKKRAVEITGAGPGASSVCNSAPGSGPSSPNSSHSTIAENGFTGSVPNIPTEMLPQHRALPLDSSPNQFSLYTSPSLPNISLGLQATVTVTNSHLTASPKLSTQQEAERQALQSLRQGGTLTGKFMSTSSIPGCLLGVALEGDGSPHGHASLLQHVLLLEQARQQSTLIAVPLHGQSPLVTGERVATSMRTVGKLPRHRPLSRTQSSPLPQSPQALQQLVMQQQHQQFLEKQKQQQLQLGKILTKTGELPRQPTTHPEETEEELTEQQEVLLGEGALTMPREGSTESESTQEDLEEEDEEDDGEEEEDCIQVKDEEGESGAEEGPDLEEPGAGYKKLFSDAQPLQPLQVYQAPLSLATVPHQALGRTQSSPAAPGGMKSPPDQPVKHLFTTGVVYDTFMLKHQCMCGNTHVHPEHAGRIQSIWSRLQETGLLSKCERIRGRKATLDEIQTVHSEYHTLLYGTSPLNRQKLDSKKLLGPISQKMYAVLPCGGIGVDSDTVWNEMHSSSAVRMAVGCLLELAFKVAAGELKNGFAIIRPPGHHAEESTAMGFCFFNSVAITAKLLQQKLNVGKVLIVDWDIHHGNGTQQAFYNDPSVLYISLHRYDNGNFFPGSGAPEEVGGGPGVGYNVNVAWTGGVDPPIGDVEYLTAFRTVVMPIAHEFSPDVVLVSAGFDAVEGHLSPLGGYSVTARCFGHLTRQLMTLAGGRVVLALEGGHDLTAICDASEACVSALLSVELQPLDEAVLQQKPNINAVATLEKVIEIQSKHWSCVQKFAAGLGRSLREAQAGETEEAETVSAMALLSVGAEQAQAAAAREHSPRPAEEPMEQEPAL
Sequence of Histone deacetylase 2 (Q92769 whole entry): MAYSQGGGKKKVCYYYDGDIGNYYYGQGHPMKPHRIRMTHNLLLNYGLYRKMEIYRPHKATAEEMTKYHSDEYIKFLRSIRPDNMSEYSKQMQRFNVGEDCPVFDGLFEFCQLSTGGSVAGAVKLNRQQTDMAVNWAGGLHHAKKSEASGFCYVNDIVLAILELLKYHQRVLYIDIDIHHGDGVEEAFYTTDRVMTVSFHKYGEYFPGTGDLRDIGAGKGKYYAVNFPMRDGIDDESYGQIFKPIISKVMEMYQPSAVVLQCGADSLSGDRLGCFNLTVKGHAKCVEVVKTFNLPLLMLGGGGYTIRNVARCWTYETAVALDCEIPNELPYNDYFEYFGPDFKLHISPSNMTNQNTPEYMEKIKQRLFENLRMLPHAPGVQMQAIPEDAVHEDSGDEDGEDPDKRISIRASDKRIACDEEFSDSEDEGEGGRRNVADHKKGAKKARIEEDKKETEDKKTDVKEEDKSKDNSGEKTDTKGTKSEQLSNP
Sequence of Histone deacetylase 4 (P56524 whole entry): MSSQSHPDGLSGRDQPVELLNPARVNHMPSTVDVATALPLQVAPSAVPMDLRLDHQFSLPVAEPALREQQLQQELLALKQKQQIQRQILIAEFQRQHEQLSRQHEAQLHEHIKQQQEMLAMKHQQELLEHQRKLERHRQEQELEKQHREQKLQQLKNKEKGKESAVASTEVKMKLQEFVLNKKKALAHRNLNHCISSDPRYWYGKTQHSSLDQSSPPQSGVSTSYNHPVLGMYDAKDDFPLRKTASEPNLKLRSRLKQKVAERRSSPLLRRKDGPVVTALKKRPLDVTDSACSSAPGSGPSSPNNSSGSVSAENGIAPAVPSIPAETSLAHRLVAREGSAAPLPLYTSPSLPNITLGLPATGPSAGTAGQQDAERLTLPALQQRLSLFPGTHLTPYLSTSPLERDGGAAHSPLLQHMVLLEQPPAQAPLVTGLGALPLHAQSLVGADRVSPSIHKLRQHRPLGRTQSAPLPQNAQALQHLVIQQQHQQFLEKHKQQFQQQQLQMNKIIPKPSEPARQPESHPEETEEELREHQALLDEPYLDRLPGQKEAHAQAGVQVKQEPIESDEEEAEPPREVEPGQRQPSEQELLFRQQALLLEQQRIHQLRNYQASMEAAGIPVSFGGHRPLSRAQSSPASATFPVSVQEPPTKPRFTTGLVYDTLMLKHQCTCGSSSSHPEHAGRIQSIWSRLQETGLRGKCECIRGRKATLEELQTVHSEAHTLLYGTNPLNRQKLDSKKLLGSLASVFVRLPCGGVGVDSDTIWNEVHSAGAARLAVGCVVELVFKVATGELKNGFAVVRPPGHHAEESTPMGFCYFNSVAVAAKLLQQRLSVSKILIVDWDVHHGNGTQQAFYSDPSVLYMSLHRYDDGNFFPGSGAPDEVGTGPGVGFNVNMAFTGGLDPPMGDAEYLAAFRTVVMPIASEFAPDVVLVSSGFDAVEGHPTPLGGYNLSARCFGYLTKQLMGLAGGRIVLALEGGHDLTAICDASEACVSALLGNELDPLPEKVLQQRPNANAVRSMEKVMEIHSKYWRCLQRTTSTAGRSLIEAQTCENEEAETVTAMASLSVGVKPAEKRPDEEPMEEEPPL
Sequence of Histone deacetylase 3 (O15379 whole entry): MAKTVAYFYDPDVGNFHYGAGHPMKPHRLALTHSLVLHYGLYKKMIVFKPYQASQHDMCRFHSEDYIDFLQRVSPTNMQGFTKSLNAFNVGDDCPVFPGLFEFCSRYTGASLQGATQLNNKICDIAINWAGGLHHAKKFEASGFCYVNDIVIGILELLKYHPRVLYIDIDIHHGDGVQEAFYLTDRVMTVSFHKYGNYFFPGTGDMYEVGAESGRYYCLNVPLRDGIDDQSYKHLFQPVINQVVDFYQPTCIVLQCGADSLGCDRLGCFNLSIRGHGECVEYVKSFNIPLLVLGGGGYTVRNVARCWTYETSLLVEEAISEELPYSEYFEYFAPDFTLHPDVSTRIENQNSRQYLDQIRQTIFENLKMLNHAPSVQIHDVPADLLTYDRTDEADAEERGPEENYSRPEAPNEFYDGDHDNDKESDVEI
Sequence of Histone deacetylase 1 (Q13547 whole entry): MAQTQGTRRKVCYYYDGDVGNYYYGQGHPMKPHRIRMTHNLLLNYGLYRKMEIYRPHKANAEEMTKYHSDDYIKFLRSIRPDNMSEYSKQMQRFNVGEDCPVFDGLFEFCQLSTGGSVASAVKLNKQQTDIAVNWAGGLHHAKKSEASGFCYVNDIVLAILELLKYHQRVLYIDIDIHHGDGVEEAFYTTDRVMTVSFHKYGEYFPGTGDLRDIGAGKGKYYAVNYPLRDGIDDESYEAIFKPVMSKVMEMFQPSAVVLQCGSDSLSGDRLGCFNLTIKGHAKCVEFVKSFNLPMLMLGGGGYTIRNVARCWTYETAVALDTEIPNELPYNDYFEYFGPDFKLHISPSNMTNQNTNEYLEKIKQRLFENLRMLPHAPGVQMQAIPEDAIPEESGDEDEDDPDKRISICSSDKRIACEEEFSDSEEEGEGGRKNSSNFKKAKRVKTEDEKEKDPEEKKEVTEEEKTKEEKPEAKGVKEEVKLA

Row | SMILES | IC50 (Histone deacetylase 8) | IC50 (Histone deacetylase 4) | IC50 (Histone deacetylase 5) | IC50 (Histone deacetylase 7) | IC50 (Histone deacetylase 9) | inhibition [1] | inhibition [2] | inhibition (Mus musculus) | IC50 (Histone deacetylase 1) | IC50 (Histone deacetylase 2) | IC50 (Histone deacetylase 3) | IC50 [3] | Activity (Xenopus laevis [4]) | Activity (Xenopus laevis [5]) | Activity (Xenopus laevis [6]) | Activity (Xenopus laevis [7]) | Activity (Xenopus laevis [8])
1 | O=C(O)CCCc1ccccc1 | 93 µM | > 2 mM | > 2000 µM | > 2 mM | > 2 mM | inactive | Active | inactive | – | – | – | – | – | – | – | – | –
2 | CCCC(=O)O [BUTYRIC ACID] | 15 µM | > 2 mM | > 2000 µM | > 2 mM | > 2 mM | inactive | – | inactive | 16 µM | 12 µM | 9 µM | > 2000 µM | – | – | – | – | –
3 | CCCC(=O)NO [BUTYRYLHYDROXAMIC ACID] | 26 µM | > 2 mM | 360 µM | > 1 mM | > 2 mM | Active | – | Active | 7 µM | 9 µM | 10 µM | 2 µM | – | – | – | – | –
4 | O=C(CCCc1ccccc1)NO [PHENYLBUTYRYLHYDROXAMIC ACID] | 4 µM | 0.14 mM | 25 µM | – | 0.43 mM | Active | – | Active | – | 0.6 µM | – | 0.5 µM | – | – | – | – | –
5 | CCCC(CCC)C(=O)O [VALPROIC ACID] | – | > 2 mM | > 2000 µM | > 2 mM | > 2 mM | inactive | – | inactive | 39 µM | – | – | > 2000 µM | Toxic | Toxic | Toxic | – | –
6 | CCCC(CCC)C(=O)NO [VALPROPYLHYDROXAMIC ACID] | 39 µM | 0.17 mM | 37 µM | – | 0.091 mM | Active | Active | inactive | 560 µM | 680 µM | 340 µM | 16 µM | Non-toxic | Non-toxic | Non-toxic | Active | inactive
